Measurements: ChEMBL document CHEMBL3286129, “Optimization of peptidomimetic boronates bearing a P3 bicyclic scaffold as proteasome inhibitors” (Eur J Med Chem, 2014)
Activity calls are given as the source filed them. No cut-off for these calls is given here.

How the values were obtained:
[1] = Growth inhibition of human UACC257 cells; type: functional; conditions: UACC-257
HOP-62 = assay: Growth inhibition of human HOP62 cells; type: functional
[2] = Growth inhibition of human MOLT4 cells; type: functional; conditions: MOLT-4
[3] = Growth inhibition of human SF295 cells; type: functional; conditions: SF-295
[4] = Growth inhibition of human HCC2998 cells; type: functional; conditions: HCC 2998
K562 = assay: Growth inhibition of human K562 cells; type: functional
KM12 = assay: Growth inhibition of human KM12 cells; type: functional
SK-MEL-28 = assay: Growth inhibition of human SK-MEL-28 cells; type: functional
[5] = Growth inhibition of human SF539 cells; type: functional; conditions: SF-539
[6] = Growth inhibition of human LOXIMVI cells; type: functional; conditions: LOX IMVI
HL-60(TB) = assay: Growth inhibition of human HL-60(TB) cells; type: functional
NCI-H23 = assay: Growth inhibition of human NCI-H23 cells; type: functional
SK-OV-3 = assay: Growth inhibition of human SKOV3 cells; type: functional
[7] = Growth inhibition of human OVCAR3 cells; type: functional; conditions: OVCAR-3
[8] = Growth inhibition of human HOP92 cells; type: functional; conditions: HOP-92
NCI-H226 = assay: Growth inhibition of human NCI-H226 cells; type: functional
NCI-H522 = assay: Growth inhibition of human NCI-H522 cells; type: functional
SK-MEL-2 = assay: Growth inhibition of human SK-MEL-2 cells; type: functional
SN12C = assay: Growth inhibition of human SN12C cells; type: functional
HT-29 = assay: Growth inhibition of human HT-29 cells; type: functional
DU-145 = assay: Growth inhibition of human DU145 cells; type: functional
Malme-3M = assay: Growth inhibition of human MALME-3M cells; type: functional
[9] = Growth inhibition of human HCT15 cells; type: functional; conditions: HCT-15
SW-620 = assay: Growth inhibition of human SW620 cells; type: functional
COLO 205 = assay: Growth inhibition of human COLO205 cells; type: functional
ACHN = assay: Growth inhibition of human ACHN cells; type: functional
[10] = Growth inhibition of human UO31 cells; type: functional; conditions: UO-31
PC-3 = assay: Growth inhibition of human PC3 cells; type: functional
TK-10 = assay: Growth inhibition of human TK10 cells; type: functional
HCT-116 = assay: Growth inhibition of human HCT116 cells; type: functional
MDA-MB-231 = assay: Growth inhibition of human MDA-MB-231 cells; type: functional
MDA-MB-435 = assay: Growth inhibition of human MDA-MB-435 cells; type: functional
[11] = Growth inhibition of human EKVX cells; type: functional
U-251 = assay: Growth inhibition of human U251 cells; type: functional
SR = assay: Growth inhibition of human SR cells; type: functional
[12] = Growth inhibition of human NCI-ADR-RES cells; type: functional
RPMI-8226 = assay: Growth inhibition of human RPMI8226 cells; type: functional
CAKI-1 = assay: Growth inhibition of human CAKI-1 cells; type: functional
[13] = Growth inhibition of human OVCAR5 cells; type: functional; conditions: OVCAR-5
[14] = Growth inhibition of human Hs 578T cells; type: functional
SK-MEL-5 = assay: Growth inhibition of human SK-MEL-5 cells; type: functional
MCF7 = assay: Growth inhibition of human MCF7 cells; type: functional
IGROV-1 = assay: Growth inhibition of human IGROV1 cells; type: functional
Chymotrypsinogen A = Chymotrypsinogen A (Bos taurus, UniProt P00766); assay: Inhibition of bovine pancreatic alpha-chymotrypsin using Suc-Leu-Leu-Val-Tyr-AMC as substrate by fluorescence assay
In short: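 Enzyme incubated at 20 °C in 50 mM Tris pH 8.0, 100 mM NaCl, 5 mM EDTA, 7.5% DMSO with varied inhibitor concentrations. Substrate hydrolysis followed for 10 min. Ki from progress curves; mean of three determinations.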

M14 = assay: Growth inhibition of human M14 cells; type: functional
T47D = assay: Growth inhibition of human T47D cells; type: functional
NCI-H322M = assay: Growth inhibition of human NCI-H322M cells; type: functional
786-0 = assay: Growth inhibition of human 786-0 cells; type: functional
[15] = Growth inhibition of human RXF393 cells; type: functional; conditions: RXF 393
[16] = Growth inhibition of human BT549 cells; type: functional; conditions: BT-549
CCRF-CEM = assay: Growth inhibition of human CCRF-CEM cells; type: functional
[17] = Growth inhibition of human OVCAR8 cells; type: functional; conditions: OVCAR-8
A549 = assay: Growth inhibition of human A549/ATCC cells; type: functional
MDA-MB-468 = assay: Growth inhibition of human MDA-MB-468 cells; type: functional
SNB-75 = assay: Growth inhibition of human SNB75 cells; type: functional
SF-268 = assay: Growth inhibition of human SF268 cells; type: functional
NCI-H460 = assay: Growth inhibition of human NCI-H460 cells; type: functional
A498 = assay: Growth inhibition of human A498 cells; type: functional
[18] = Growth inhibition of human UACC62 cells; type: functional; conditions: UACC-62
SNB-19 = assay: Growth inhibition of human SNB19 cells; type: functional
[19] = Growth inhibition of human OVCAR4 cells; type: functional; conditions: OVCAR-4
Proteasome component C5 = molecular target: T1, Proteasome component C5 (Homo sapiens, UniProt P20618); assay: Inhibition of PGPH-like activity of 20S proteasome in human erythrocytes using Z-Leu-Leu-Glu-AMC as substrate by fluorescence assay
T1 sequence (P20618 whole entry): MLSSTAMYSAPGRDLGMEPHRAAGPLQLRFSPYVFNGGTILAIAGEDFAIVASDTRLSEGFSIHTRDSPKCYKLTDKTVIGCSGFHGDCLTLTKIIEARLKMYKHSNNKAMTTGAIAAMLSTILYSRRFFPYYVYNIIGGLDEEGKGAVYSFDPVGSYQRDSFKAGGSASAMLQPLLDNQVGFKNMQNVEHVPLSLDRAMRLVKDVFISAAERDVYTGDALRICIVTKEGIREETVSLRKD
In short: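 Human 20S proteasome 0.004 mg/mL, 30 °C, 50 mM Tris pH 7.5 with 25 mM KCl, 10 mM NaCl, 1 mM MgCl2, 0.03% SDS, 5% DMSO. Ki from 4-parameter IC50 fit of progress curves, corrected to zero substrate via Km. Mean of three.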

[20] = molecular target: Proteasome Macropain subunit (Homo sapiens) (UniProt P49721); assay: Inhibition of trypsin-like activity of 20S proteasome in human erythrocytes using Boc-Leu-Arg-Arg-AMC as substrate by fluorescence assay; type: cell-based
Proteasome Macropain subunit (Homo sapiens), sequence (P49721 whole entry): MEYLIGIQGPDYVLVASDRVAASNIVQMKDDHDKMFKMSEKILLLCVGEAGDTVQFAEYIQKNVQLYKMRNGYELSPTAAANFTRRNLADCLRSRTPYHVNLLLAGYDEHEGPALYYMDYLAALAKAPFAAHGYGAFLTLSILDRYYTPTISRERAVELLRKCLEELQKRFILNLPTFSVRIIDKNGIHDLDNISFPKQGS
In short: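 Human 20S proteasome 0.0025 mg/mL at 30 °C in 50 mM Tris pH 7.4, 50 mM NaCl, 0.5 mM EDTA, 0.03% SDS, 7.5% DMSO. Varied inhibitor concentrations; AMC release monitored continuously for 10 min, ex 380/em 460 nm. Ki derived from progress-curve IC50 fit.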

[21] = molecular target: T2, Proteasome Macropain subunit MB1 (Homo sapiens, UniProt P28074); assay: Inhibition of chymotrypsin-like activity of 20S proteasome in human erythrocytes using Suc-Leu-Leu-Val-Tyr-AMC as substrate by fluorescence assay
T2 sequence (P28074 whole entry): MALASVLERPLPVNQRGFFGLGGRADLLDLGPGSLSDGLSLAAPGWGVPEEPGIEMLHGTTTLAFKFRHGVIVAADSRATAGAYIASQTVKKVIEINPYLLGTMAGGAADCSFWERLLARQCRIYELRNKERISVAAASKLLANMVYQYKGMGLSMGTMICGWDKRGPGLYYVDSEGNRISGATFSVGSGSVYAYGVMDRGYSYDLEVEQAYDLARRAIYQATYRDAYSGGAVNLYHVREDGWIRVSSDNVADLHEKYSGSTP

[22] = molecular target: Proteasome component C5 (Homo sapiens) (UniProt P20618); assay: Inhibition of PGPH-like activity of 20S proteasome in human erythrocytes using Z-Leu-Leu-Glu-AMC as substrate at 20 uM by fluorescence assay relative to control
In short: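 Single-concentration screen of PGPH activity. Human 20S proteasome (0.004 mg/mL) at 30 °C in 50 mM Tris pH 7.5 with 25 mM KCl, 10 mM NaCl, 1 mM MgCl2, 0.03% SDS, 5% DMSO; equivalent DMSO as control. AMC fluorescence at ex 380/em 460 nm.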

[23] = molecular target: T3, Proteasome Macropain subunit MB1 (Homo sapiens) (UniProt P28074); assay: Inhibition of chymotrypsin-like activity of 20S proteasome in human erythrocytes using Suc-Leu-Leu-Val-Tyr-AMC as substrate at 20 uM by fluorescence assay relative to control
T3 sequence (whole entry): T2 sequence (P28074 whole entry)
In short: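 Single inhibitor concentration, equivalent DMSO as negative control. AMC fluorescence read at ex 380/em 460 nm; percent inhibition of ChT-L activity.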

CC(C)C[C@H](NC(=O)[C@H](Cc1ccccc1)NC(=O)c1cnccn1)B(O)O [BORTEZOMIB]
GI50 [1]: 0.59 nM | GI50 (HOP-62): 4.47 nM | GI50 [2]: 0.51 nM | GI50 [3]: 1.7 nM | GI50 [4]: 0.6 nM | GI50 (K562): 1.17 nM | GI50 (KM12): 1.7 nM | GI50 (SK-MEL-28): 0.46 nM | GI50 [5]: 0.59 nM | GI50 [6]: 0.78 nM | GI50 (HL-60(TB)): 1.9 nM | GI50 (NCI-H23): 1 nM | GI50 (SK-OV-3): 13.8 nM | GI50 [7]: 0.54 nM | GI50 [8]: 1 nM | GI50 (NCI-H226): 0.46 nM | GI50 (NCI-H522): 1.44 nM | GI50 (SK-MEL-2): 1.07 nM | GI50 (SN12C): 1.1 nM | GI50 (HT-29): 0.95 nM | GI50 (DU-145): 1.7 nM | GI50 (Malme-3M): 0.45 nM | GI50 [9]: 1.51 nM | GI50 (SW-620): 0.55 nM | GI50 (COLO 205): 1.23 nM | GI50 (ACHN): 0.79 nM | GI50 [10]: 1.05 nM | GI50 (PC-3): 2.63 nM | GI50 (TK-10): 1 nM | GI50 (HCT-116): 0.6 nM | GI50 (MDA-MB-231): 1.26 nM | GI50 (MDA-MB-435): 0.44 nM | GI50 [11]: 3.02 nM | GI50 (U-251): 1.55 nM | GI50 (SR): 0.85 nM | GI50 [12]: 12.3 nM | GI50 (RPMI-8226): 0.23 nM | GI50 (CAKI-1): 0.66 nM | GI50 [13]: 1.55 nM | GI50 [14]: 1.02 nM | GI50 (SK-MEL-5): 0.68 nM | GI50 (MCF7): 0.55 nM | GI50 (IGROV-1): 2.24 nM | Ki (Chymotrypsinogen A; read-out: Ki): 2400 nM | GI50 (M14): 0.93 nM | GI50 (T47D): 0.6 nM | GI50 (NCI-H322M): 17.8 nM | GI50 (786-0): 1.44 nM | GI50 [15]: 0.71 nM | GI50 [16]: 0.55 nM | GI50 (CCRF-CEM): 0.35 nM | GI50 [17]: 2.63 nM | GI50 (A549): 3.09 nM | GI50 (MDA-MB-468): 1.48 nM | GI50 (SNB-75): 2.04 nM | GI50 (SF-268): 1.17 nM | GI50 (NCI-H460): 4.47 nM | GI50 (A498): 0.48 nM | GI50 [18]: 0.91 nM | GI50 (SNB-19): 2.04 nM | GI50 [19]: 1.95 nM

CC(C)CCNC(=O)CCn1ccc2ncccc2c1=O
Ki (Proteasome component C5): Not Active | inhibition [20]: inactive | Ki ([21]; read-out: Ki): 4570 nM

CC(C)CCNC(=O)CCn1cc(Br)c2ncccc2c1=O
inhibition [20]: inactive | Ki (Chymotrypsinogen A): Not Active | inhibition [22]: 44% | Ki ([21]; read-out: Ki): 80 nM

CC(C)C[C@H](NC(=O)CCn1cc(Br)c2ncccc2c1=O)B(O)O
inhibition [23]: > 40% | Ki (Proteasome component C5): Not Active | inhibition [20]: inactive | Ki (Chymotrypsinogen A): Not Active | Ki [21]: Not Active
